Test results from ChEMBL document CHEMBL1141712, “Kinase array design, back to front: biaryl amides” (Bioorg Med Chem Lett, 2008).
Blank lines part the entries; values can stand above or below the molecule they belong to.

How the values were obtained:
[1] = target: T1, Mitogen-activated protein kinase 14 (Homo sapiens, UniProt Q16539); experiment: Displacement of fluorescent ATP competitive ligand from p38alpha
[2] = system: Blood; experiment: Inhibition of LPS-stimulated TNFalpha release in human whole blood; format: functional, tissue-based
[3] = target: Cyclin-dependent kinase 2 (Homo sapiens, UniProt P24941); experiment: Inhibition of CDK2
[4] = target: Macrophage colony-stimulating factor 1 receptor (Homo sapiens, UniProt P07333); experiment: Inhibition of cFMS
[5] = target: Receptor tyrosine-protein kinase erbB-4 (Homo sapiens, UniProt Q15303); experiment: Inhibition of ErbB4
[6] = target: Mitogen-activated protein kinase 10 (Homo sapiens, UniProt P53779); experiment: Inhibition of JNK3
[7] = target: Serine/threonine-protein kinase PLK1 (Homo sapiens, UniProt P53350); experiment: Inhibition of PLK1
[8] = target: T2, Serine/threonine-protein kinase Sgk1 (Homo sapiens, UniProt O00141); experiment: Inhibition of SGK1
T2 sequence (O00141 whole entry): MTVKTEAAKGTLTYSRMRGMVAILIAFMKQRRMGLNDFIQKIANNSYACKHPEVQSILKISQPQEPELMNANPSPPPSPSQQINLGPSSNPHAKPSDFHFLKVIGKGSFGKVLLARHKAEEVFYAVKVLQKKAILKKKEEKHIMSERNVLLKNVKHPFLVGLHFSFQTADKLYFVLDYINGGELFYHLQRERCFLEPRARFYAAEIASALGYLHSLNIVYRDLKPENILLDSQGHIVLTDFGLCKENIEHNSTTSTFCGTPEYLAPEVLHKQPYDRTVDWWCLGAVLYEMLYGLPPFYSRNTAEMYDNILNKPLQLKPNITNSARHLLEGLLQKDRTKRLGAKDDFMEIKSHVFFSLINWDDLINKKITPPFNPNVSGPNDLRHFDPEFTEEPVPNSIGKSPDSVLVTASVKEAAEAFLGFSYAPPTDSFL

[9] = target: Vascular endothelial growth factor receptor 2 (Homo sapiens, UniProt P35968); experiment: Inhibition of VEGFR2
[10] = system: PBMC; experiment: Inhibition of LPS-stimulated TNFalpha release in human PBMCs; format: functional, cell-based
[11] = target: Epidermal growth factor receptor (Homo sapiens, UniProt P00533)
[12] = target: Tyrosine-protein kinase Lck (Homo sapiens, UniProt P06239)
[13] = Terminal half life in Lewis rat at 1 mg/kg, iv; format: ADME, organism-based; set-up: dose 1 mg/kg, route intravenous; settings: in vivo, read-out: beta t1/2 (converted)
Procedure, shortened: (§1)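 Male Lewis rats were dosed at 1 mg/kg intravenously and orally, with compound given as a solution in 10% DMSO/70% PEG200/20% water. Blood was collected over 12 h, and parameters were derived from a composite blood sampling profile.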

[14] = AUC ( 0 to 12 hrs) in Lewis rat at 1 mg/kg, po; format: ADME, organism-based; set-up: time < 12 hr, dose 1 mg/kg, route oral; settings: plasma
[15] = target: Dual specificity mitogen-activated protein kinase kinase 1 (Homo sapiens, UniProt Q02750); experiment: Inhibition of MEK1 by cRaf/mek/Erk cascade assay
[16] = Volume of distribution at steady state in Lewis rat at 1 mg/kg, iv; format: ADME, organism-based; set-up: dose 1 mg/kg, route intravenous; settings: in vivo, read-out: Vdss; procedure, shortened: as §1
[17] = Plasma clearance in Lewis rat at 1 mg/kg, iv; format: ADME, organism-based; set-up: dose 1 mg/kg, route intravenous; procedure, shortened: as §1
[18] = Oral bioavailability in Lewis rat at 1 mg/kg; format: ADME, organism-based; settings: in vivo; procedure, shortened: as §1
[19] = target: T1, Mitogen-activated protein kinase 14; experiment: Inhibition of p38alpha
Procedure, shortened: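 p38α Ki determined by measuring displacement of a fluorescent ATP-competitive inhibitor from the enzyme. Impure products and those giving inconsistent assay results were excluded.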

Chain of Tyrosine-protein kinase Lck (P06239 whole entry): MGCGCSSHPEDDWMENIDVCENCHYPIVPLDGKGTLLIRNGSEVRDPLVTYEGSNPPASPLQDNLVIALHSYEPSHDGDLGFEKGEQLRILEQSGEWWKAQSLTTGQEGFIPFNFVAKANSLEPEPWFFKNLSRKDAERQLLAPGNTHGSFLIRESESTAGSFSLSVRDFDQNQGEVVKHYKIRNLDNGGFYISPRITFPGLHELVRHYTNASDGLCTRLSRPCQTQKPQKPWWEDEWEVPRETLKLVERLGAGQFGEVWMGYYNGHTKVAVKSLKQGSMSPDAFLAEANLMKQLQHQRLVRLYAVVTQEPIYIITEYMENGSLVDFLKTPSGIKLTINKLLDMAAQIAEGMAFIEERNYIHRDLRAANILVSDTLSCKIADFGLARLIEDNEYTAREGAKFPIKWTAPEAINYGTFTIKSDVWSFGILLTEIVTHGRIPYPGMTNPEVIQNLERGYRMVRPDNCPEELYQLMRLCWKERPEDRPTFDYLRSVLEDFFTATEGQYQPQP
Chain of Epidermal growth factor receptor (P00533 whole entry): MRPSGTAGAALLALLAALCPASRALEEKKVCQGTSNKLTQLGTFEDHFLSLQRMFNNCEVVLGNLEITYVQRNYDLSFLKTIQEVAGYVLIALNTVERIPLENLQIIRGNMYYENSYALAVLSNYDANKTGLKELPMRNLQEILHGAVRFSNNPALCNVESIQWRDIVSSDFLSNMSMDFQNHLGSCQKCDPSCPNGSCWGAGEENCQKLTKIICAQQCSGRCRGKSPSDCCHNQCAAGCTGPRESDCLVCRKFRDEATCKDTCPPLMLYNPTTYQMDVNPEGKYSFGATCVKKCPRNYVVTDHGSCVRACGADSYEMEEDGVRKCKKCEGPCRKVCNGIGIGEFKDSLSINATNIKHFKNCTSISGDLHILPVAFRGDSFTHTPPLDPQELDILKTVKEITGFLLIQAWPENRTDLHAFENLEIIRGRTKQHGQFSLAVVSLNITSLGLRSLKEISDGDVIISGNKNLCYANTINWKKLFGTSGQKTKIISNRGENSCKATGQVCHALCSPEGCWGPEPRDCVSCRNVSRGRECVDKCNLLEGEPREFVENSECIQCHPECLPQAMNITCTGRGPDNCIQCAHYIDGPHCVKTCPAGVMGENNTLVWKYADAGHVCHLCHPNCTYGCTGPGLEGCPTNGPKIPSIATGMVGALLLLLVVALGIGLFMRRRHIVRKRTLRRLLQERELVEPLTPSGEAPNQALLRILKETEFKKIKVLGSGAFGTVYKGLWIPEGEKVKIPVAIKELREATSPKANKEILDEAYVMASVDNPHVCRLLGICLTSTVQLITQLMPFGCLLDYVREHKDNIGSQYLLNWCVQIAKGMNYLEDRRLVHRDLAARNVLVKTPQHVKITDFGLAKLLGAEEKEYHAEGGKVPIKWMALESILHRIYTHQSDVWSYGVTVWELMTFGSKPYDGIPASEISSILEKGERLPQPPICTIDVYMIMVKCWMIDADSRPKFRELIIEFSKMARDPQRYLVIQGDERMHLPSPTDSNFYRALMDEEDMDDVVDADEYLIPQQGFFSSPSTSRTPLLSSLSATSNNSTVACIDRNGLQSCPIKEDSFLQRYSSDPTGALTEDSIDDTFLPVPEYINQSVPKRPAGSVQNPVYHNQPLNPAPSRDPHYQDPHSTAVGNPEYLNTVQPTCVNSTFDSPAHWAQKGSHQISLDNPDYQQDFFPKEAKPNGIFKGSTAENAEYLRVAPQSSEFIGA
Chain of Macrophage colony-stimulating factor 1 receptor (P07333 whole entry): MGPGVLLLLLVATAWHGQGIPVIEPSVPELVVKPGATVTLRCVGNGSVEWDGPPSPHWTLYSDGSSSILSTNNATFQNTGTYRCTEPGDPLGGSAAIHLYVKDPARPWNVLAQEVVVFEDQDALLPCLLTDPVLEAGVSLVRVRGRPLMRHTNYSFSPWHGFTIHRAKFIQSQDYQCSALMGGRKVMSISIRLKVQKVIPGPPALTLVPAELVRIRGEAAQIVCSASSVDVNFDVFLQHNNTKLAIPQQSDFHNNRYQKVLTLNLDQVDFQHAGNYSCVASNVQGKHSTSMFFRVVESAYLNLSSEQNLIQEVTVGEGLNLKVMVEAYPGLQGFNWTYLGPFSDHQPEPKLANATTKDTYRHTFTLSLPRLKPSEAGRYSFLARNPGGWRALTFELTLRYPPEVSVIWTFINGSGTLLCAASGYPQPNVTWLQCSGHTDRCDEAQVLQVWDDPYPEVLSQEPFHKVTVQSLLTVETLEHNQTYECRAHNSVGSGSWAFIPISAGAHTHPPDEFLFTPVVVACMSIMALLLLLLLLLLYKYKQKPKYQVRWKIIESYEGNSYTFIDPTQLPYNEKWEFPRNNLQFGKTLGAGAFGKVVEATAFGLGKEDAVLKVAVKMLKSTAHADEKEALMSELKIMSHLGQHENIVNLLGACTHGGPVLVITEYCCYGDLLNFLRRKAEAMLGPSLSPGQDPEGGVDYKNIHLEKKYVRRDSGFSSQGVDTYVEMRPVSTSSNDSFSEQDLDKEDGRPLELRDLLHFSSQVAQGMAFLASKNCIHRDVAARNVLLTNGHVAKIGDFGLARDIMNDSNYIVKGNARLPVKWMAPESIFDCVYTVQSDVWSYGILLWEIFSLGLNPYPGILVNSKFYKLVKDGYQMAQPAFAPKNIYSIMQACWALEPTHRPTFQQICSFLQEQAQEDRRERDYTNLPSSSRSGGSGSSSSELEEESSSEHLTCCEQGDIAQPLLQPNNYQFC
T1 sequence (Q16539 whole entry): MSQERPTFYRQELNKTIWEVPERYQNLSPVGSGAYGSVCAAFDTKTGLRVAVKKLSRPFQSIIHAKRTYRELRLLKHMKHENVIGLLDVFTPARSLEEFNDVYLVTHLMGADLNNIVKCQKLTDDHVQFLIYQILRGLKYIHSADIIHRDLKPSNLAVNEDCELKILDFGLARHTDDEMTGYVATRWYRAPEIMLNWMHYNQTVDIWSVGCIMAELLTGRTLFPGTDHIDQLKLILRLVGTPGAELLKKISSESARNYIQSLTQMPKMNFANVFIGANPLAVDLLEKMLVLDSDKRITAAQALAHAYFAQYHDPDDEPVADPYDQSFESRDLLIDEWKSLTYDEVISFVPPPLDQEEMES
Chain of Serine/threonine-protein kinase PLK1 (P53350 whole entry): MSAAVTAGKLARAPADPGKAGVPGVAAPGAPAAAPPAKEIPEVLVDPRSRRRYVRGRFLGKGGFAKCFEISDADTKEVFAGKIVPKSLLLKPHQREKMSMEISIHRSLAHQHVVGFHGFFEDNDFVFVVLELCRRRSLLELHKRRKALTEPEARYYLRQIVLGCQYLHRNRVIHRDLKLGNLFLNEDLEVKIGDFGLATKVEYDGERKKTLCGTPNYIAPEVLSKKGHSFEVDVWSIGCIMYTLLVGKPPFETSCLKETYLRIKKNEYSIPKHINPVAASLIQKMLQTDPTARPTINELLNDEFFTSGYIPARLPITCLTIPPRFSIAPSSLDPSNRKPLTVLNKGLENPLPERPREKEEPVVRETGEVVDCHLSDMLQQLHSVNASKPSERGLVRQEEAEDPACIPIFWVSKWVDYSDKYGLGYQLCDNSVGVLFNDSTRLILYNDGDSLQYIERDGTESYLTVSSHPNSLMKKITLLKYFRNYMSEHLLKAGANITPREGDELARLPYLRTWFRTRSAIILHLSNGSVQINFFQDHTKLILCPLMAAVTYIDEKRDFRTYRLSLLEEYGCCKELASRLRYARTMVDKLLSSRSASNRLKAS
Chain of Vascular endothelial growth factor receptor 2 (P35968 whole entry): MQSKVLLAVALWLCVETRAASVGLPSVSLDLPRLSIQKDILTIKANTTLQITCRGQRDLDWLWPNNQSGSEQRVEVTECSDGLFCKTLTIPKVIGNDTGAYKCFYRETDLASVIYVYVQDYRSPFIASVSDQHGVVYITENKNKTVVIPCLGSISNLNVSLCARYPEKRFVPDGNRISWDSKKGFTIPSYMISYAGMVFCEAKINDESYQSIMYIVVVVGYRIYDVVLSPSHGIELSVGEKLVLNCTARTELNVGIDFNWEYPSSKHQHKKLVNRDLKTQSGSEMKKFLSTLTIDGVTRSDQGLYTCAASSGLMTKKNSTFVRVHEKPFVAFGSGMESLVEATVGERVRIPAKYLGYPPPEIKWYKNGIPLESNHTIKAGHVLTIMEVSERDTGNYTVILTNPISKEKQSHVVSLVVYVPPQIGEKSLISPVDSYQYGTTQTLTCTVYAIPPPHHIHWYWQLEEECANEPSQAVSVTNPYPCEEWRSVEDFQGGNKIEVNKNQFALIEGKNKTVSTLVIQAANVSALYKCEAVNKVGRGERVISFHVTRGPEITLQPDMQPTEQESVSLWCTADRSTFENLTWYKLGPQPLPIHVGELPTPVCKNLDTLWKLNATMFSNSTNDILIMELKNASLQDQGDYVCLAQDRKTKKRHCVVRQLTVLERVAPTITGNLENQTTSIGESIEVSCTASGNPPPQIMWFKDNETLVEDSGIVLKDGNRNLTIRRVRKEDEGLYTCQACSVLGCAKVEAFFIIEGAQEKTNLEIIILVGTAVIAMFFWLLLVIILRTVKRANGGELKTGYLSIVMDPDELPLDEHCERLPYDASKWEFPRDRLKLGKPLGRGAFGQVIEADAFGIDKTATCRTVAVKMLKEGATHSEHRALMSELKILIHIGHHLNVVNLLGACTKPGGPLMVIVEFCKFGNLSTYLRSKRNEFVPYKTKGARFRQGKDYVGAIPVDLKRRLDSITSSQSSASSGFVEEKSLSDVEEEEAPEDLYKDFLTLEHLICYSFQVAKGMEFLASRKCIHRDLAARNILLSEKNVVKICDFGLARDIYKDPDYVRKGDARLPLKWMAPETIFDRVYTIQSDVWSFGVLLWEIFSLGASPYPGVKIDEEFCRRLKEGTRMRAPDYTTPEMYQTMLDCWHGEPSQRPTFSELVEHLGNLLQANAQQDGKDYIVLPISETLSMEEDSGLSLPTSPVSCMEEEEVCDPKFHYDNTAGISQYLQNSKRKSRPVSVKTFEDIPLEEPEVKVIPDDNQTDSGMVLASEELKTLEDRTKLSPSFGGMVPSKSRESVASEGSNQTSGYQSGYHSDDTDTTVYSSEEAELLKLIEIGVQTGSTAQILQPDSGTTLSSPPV

- Ki [1]: 19 nM
Compound: CCCCn1c(=O)[nH]c2cc(-c3cc(C(=O)Nc4cccc(N5CCOCC5)c4)ccc3C)ccc2c1=O

- Ki [1]: > 2500 nM
Compound: Cc1ccc(NC(=O)c2ccc(CN3CCN(C)CC3)cc2)cc1-c1ccc2[nH]c(=O)ccc2c1

- Ki [1]: 18 nM
Compound: Cc1ccc(C(=O)Nc2cccc(N3CCOCC3)c2)cc1-c1ccc2cc[nH]c(=O)c2c1

- Ki [1]: 2.4 nM
Compound: Cc1ccc(NC(=O)c2ccnc(N3CCCC3)c2)cc1-c1ccc2cc[nH]c(=O)c2c1

- Ki [1]: > 2500 nM
Compound: Cc1ccc(NC(=O)c2ccc(CN3CCN(C)CC3)cc2)cc1-c1ccc2cc[nH]c(=O)c2c1

- Ki [1]: 2000 nM
Compound: CCCCn1c(=O)[nH]c2cc(-c3cc(NC(=O)c4ccc(CN5CCN(C)CC5)cc4)ccc3C)ccc2c1=O

- Ki [19]: > 2000 nM
Compound: Cc1ccc(C(=O)Nc2cccc(N3CCOCC3)c2)cc1I

- Ki [1]: 20 nM
Compound: Cc1ccc(C(=O)Nc2cccc(N3CCOCC3)c2)cc1-c1ccc(-c2csc(N)n2)cc1

- Ki [1]: 19 nM
Compound: Cc1ccc(C(=O)Nc2cccc(N3CCOCC3)c2)cc1-c1ccc2c(N)noc2c1

Second part, the molecule before the results:

Compound: Cc1ccc(C(=O)NC2CC2)cc1-c1ccc2cc[nH]c(=O)c2c1
- Ki [1]: 420 nM

Compound: Cc1ccc(C(=O)NC2CC2)cc1-c1ccc2c(N)noc2c1
- Ki [1]: 110 nM

Compound: Cc1ccc(C(=O)NC2CC2)cc1-c1ccc(-c2csc(N)n2)cc1
- Ki [1]: 130 nM

Compound: Cc1ccc(NC(=O)c2ccnc(N3CCCC3)c2)cc1-c1ccc2nc(N)[nH]c(=O)c2c1
- Ki [1]: 6.8 nM

Compound: Cc1nc(-c2ccc(-c3cc(NC(=O)c4ccnc(N5CCCC5)c4)ccc3C)cc2)no1
- Ki [1]: 1.1 nM

Compound: Cc1ccc(C(=O)NC2CC2)cc1-c1ccc2c(=O)n(CC3CC3)nnc2c1
- IC50 [2]: 500 nM
- Ki [1]: 6 nM
- IC50 [3]: > 20000 nM
- IC50 [4]: > 20000 nM
- IC50 [5]: > 25000 nM
- IC50 [6]: > 16000 nM
- IC50 [7]: > 25000 nM
- IC50 [8]: 32000 nM
- IC50 [9]: > 20000 nM
- IC50 [10]: 400 nM
- IC50 [11]: > 25000 nM
- IC50 [12]: > 16000 nM

Compound: Cc1ccc(NC(=O)c2ccc(CN3CCN(C)CC3)cc2)cc1-c1ccc2ccncc2c1
- Ki [1]: 830 nM
- IC50 [3]: > 20000 nM
- IC50 [4]: 4 nM
- IC50 [5]: 300 nM
- IC50 [6]: > 16000 nM
- IC50 [7]: > 25000 nM
- IC50 [8]: > 33000 nM
- IC50 [9]: 800 nM
- IC50 [11]: 700 nM
- IC50 [12]: 70 nM

Compound: Cc1nnc(-c2ccc(-c3cc(C(=O)NC4CC4)ccc3C)c(C)c2)o1
- IC50 [2]: 1000 nM
- half-life [13]: 4.6 h
- AUC(0-t) at 12 h [14]: 4180 ng·h/mL
- IC50 [15]: 20000 nM
- IC50 [3]: > 20000 nM
- IC50 [4]: > 20000 nM
- IC50 [7]: > 25000 nM
- IC50 [8]: > 33000 nM
- IC50 [9]: > 20000 nM
- IC50 [10]: 100 nM
- Vd [16]: 1.2 L/kg
- clearance [17]: 3 mL/min/kg
- bioavailability [18]: 91%

Compound: Cc1ccc(NC(=O)c2ccnc(N3CCCC3)c2)cc1-c1ccc2onc(C)c2c1
- Ki [1]: 160 nM

Compound: Cc1nnc(-c2ccc(-c3cc(C(=O)Nc4cccc(N5CCOCC5)c4)ccc3C)c(C)c2)o1
- Ki [1]: 2.8 nM
- IC50 [15]: 400 nM
- IC50 [3]: > 20000 nM
- IC50 [4]: 700 nM
- IC50 [6]: > 16000 nM
- IC50 [7]: > 25000 nM
- IC50 [8]: > 33000 nM
- IC50 [9]: 6000 nM

Compound: Cc1ccc(C(=O)NC2CC2)cc1-c1ccc2c(=O)[nH]c(-c3cccs3)nc2c1
- Ki [1]: 2.9 nM

Compound: Cc1ccc(C(=O)NC2CC2)cc1-c1ccc2onc(C)c2c1
- Ki [1]: 1100 nM

Compound: Cc1ccc(NC(=O)c2ccnc(N3CCCC3)c2)cc1-c1ccc(-c2csc(N)n2)cc1
- Ki [1]: 6.7 nM

Compound: Cc1ccc(C(=O)NC2CC2)cc1-c1ccc2ccncc2c1
- IC50 [2]: 100 nM
- Ki [1]: 11 nM
- IC50 [3]: > 20000 nM
- IC50 [4]: 600 nM
- IC50 [5]: > 25000 nM
- IC50 [6]: > 16000 nM
- IC50 [7]: > 25000 nM
- IC50 [8]: > 33000 nM
- IC50 [9]: 500 nM
- IC50 [10]: 100 nM
- IC50 [11]: > 25000 nM
- IC50 [12]: 3000 nM

Compound: Cc1ccc(C(=O)NC2CC2)cc1-c1ccc2[nH]ncc2c1 [GW820759X]
- Ki [1]: 87 nM
